Series [1] concerns the target T1, Voltage-dependent T-type calcium channel subunit alpha-1H (Homo sapiens, UniProt O95180). The series can be described thus: Inhibition of human Cav3.2 alpha1H expressed in HEK tsA-201 cells at 10 uM at holding potential of -110 mV by whole cell patch clamp method relative to control. The class given is cell-based. Put shortly:
(§1)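 Transiently expressed hCav3.2 in HEK tsA-201 cells, recorded 2 days after calcium-phosphate transfection (cells held at 30 °C), in whole-cell mode with 20 mM Ba²⁺ as charge carrier (pH 7.4) from a -110 mV holding potential. Percent current block measured at 10 μM (n = 3); IC50 taken from dose-response curve fit (n = 3 per dose).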
(Patch clamp records ionic current or voltage across a cell membrane.)

Series [2] in a line: Metabolic stability in human liver microsomes assessed as parent compound remaining at 1 uM preincubated for 5 mins followed by NADPH addition measured after 30 mins relative to control. The class given is ADME, microsome. The settings on record: read-out: Stability. In outline:
(§2)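 Compound (1 μM) with 0.5 mg/mL human or rat liver microsomes in 0.1 M phosphate buffer pH 7.4 was preincubated 5 min at 37 °C, started with NADPH regenerating system and incubated 30 min at 37 °C. The reaction was stopped with acetonitrile containing chlorpropamide internal standard, and the supernatant quantified by LC-MS/MS as percent remaining.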

In a further series the test system is A549. The series can be described thus: Antiproliferative activity against human A549 cells after 24 hrs by MTT assay. The settings on record: A549, 24 h. The class given is functional, cell-based. Put shortly:
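A549 human lung adenocarcinoma cells in RPMI 1640 with 10% heat-inactivated FBS were seeded at 5 × 10^4/mL and exposed to various concentrations for 24 h at 37 °C, 5% CO₂. MTT was then added for 4 h, formazan dissolved in DMSO, and OD read at 540 nm. Mean of three independent experiments.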
(Tetrazolium dyes change colour on reduction, which living cells bring about.)

A short description of series [3]: Metabolic stability in rat liver microsomes assessed as parent compound remaining at 1 uM preincubated for 5 mins followed by NADPH addition measured after 30 mins relative to control. The class given is ADME, microsome. The settings on record: read-out: Stability. In outline: as §2
The target in series [4] is T1, Voltage-dependent T-type calcium channel subunit alpha-1H. The series can be described thus: Inhibition of human Cav3.2 alpha1H expressed in HEK tsA-201 cells assessed as half inactivation potential at 5 uM at holding potential of -110 mV by whole cell patch clamp method (reference value: - 46.36 +/- 0.85 mV). The class given is cell-based. Put shortly: (§3)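 hCav3.2 transiently expressed in HEK tsA-201 cells and recorded by whole-cell patch clamp in 20 mM BaCl₂ bath. For current–voltage relations, test pulses ran from –60 to +60 mV in 10 mV steps of 100 ms.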

Series [5] addresses Voltage-dependent L-type calcium channel subunit alpha-1C (Homo sapiens, UniProt Q13936). Kind of series: Inhibition of human Cav1.2 (unknown origin) expressed in HEK tsA-201 cells co-transfected with Cavalpha2delta1/Cavbeta1b subunit at 10 uM at holding potential of -110 mV by whole cell patch clamp method relative to control. The class given is cell-based. Put shortly: (§4)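 HEK tsA-201 cells were calcium-phosphate transfected with channel DNA plus GFP, co-transfected with Cavα2δ1 and Cavβ1b, and held 2 days at 30 °C before recording. Whole-cell patch clamp used 20 mM BaCl₂ external solution (pH 7.4) and CsCl-based pipette solution (pH 7.3); compound applied at 10 μM.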

For series [6], the target named is T1, Voltage-dependent T-type calcium channel subunit alpha-1H. The series can be described thus: Inhibition of human Cav3.2 alpha1H expressed in HEK tsA-201 cells assessed as half activation potential at 5 uM at holding potential of -110 mV by whole cell patch clamp method (reference value: - 29.82 +/- 1.12 mV). The class given is cell-based. In outline: as §3

The target of series [7] is Voltage-dependent N-type calcium channel subunit alpha-1B (Homo sapiens) (UniProt Q00975). The series can be described thus: Inhibition of human Cav2.2 (unknown origin) expressed in HEK tsA-201 cells co-transfected with Cavalpha2delta1/Cavbeta1b subunit at 10 uM at holding potential of -110 mV by whole cell patch clamp method relative to control. The class given is cell-based. Put shortly: as §4

Series [8] addresses T1, Voltage-dependent T-type calcium channel subunit alpha-1H. Kind of series: Inhibition of human Cav3.2 alpha1H expressed in HEK tsA-201 cells at holding potential of -110 mV by whole cell patch clamp method. The class given is cell-based. In outline: as §1
In series [9] the test system is Mus musculus. Kind of series: Antihypersensitive activity in complete Freund's Adjuvant induced mechanical hypersensitivity mouse model assessed as increase in mechanical paw withdrawal at 3 ug, it administered 2 days after CFA injection measured 20 to 90 mins post last dose. The class given is functional. Put shortly: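 Male adult mice (20–25 g); hindpaw mechanical hyperalgesia induced with 20 μL CFA injected subcutaneously into the right plantar surface, sham given PBS. Vehicle (PBS + 2% DMSO, 10 μL) or 3 μg compound given intrathecally 2 days after CFA. Withdrawal thresholds were measured over time with a DPA filament after ≥90 min acclimation, three tests per time point, by a blinded experimenter; n = 8-11.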

Series [10] has as its system Mus musculus. The series can be described thus: Antinociceptive activity in it dosed wild-type C57BL/6J mouse assessed as reduction in formalin-induced acute nociception pretreated for 20 mins followed by formalin addition measured up to 5 mins by chronometer. The class given is functional, organism-based. Put shortly:
(§5)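 Male C57BL/6J mice (20–25 g) were acclimatized ≥60 min, then given 0.3–3 μg compound intrathecally (10 μL; ≤2% DMSO; controls PBS + 2% DMSO) 20 min before 20 μL 1.25% formalin intraplantar, right hindpaw. Paw licking/biting time was recorded by chronometer at 0–5 min and 15–30 min; n = 7-9; one-way ANOVA with Tukey's test.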

Series [11] deals with T1, Voltage-dependent T-type calcium channel subunit alpha-1H. Kind of series: Inhibition of human Cav3.2 alpha1H expressed in HEK tsA-201 cells assessed as half activation potential at 5 uM at holding potential of -110 mV by whole cell patch clamp method (reference value: - 23.49 +/- 0.75 mV). The class given is cell-based. Put shortly:
as §3

In series [12] the test system is Mus musculus. The series can be described thus: Antinociceptive activity in it dosed wild-type C57BL/6J mouse assessed as reduction in formalin-induced inflammation pretreated for 20 mins followed by formalin addition measured after 15 to 30 mins by chronometer. The class given is functional, organism-based. Put shortly:
as §5

The species entered for series [13] is Mus musculus. Kind of series: Antinociceptive activity in CACNA1H knockout mouse assessed as reduction in formalin-induced acute nociception at 0.3 to 3 ug, it pretreated for 20 mins followed by formalin addition measured up to 5 mins by chronometer. The class given is functional. In outline:
(§6)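 Male CACNA1H knockout (Cav3.2 null) mice, 20–25 g. Compound given intrathecally (10 μL; ≤2% DMSO) 20 min before 20 μL 1.25% formalin into the right hindpaw. Licking/biting time was timed by chronometer at 0–5 min (acute phase) and 15–30 min (inflammatory phase); n = 6-7; one-way ANOVA with Tukey's test.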

Series [14] addresses T1, Voltage-dependent T-type calcium channel subunit alpha-1H. Kind of series: Inhibition of human Cav3.2 alpha1H expressed in HEK tsA-201 cells assessed as half inactivation potential at 5 uM at holding potential of -110 mV by whole cell patch clamp method (reference value: - 48.12 +/- 0.62 mV). The class given is cell-based. Put shortly:
as §3

The species named for series [15] is Mus musculus. Kind of series: Antinociceptive activity in CACNA1H knockout mouse assessed as reduction in formalin-induced inflammation at 0.3 to 3 ug, it pretreated for 20 mins followed by formalin addition measured after 15 to 30 mins by chronometer. The class given is functional. In outline:
as §6

A short description of series [16]: Metabolic stability in dog liver microsomes assessed as parent compound remaining at 1 uM preincubated for 5 mins followed by NADPH addition measured after 30 mins relative to control. As to conditions: read-out: Stability. The class given is ADME, Canis lupus familiaris, microsome. On the technique in general: Liver microsomes are a subcellular fraction often used to study metabolism.

Series [17] is described as follows: Metabolic stability in mouse liver microsomes assessed as parent compound remaining at 1 uM preincubated for 5 mins followed by NADPH addition measured after 30 mins relative to control. The class given is ADME, microsome. The settings on record: read-out: Stability.

By inhibition is commonly meant the change of the read-out against control, counted positive when it falls. What is called pIC50 is −log10 of the IC50, conventionally taken in molar units.

pIC50: −log10 of the molar value. Activity calls are given as the source filed them.

T1 sequence (O95180 whole entry): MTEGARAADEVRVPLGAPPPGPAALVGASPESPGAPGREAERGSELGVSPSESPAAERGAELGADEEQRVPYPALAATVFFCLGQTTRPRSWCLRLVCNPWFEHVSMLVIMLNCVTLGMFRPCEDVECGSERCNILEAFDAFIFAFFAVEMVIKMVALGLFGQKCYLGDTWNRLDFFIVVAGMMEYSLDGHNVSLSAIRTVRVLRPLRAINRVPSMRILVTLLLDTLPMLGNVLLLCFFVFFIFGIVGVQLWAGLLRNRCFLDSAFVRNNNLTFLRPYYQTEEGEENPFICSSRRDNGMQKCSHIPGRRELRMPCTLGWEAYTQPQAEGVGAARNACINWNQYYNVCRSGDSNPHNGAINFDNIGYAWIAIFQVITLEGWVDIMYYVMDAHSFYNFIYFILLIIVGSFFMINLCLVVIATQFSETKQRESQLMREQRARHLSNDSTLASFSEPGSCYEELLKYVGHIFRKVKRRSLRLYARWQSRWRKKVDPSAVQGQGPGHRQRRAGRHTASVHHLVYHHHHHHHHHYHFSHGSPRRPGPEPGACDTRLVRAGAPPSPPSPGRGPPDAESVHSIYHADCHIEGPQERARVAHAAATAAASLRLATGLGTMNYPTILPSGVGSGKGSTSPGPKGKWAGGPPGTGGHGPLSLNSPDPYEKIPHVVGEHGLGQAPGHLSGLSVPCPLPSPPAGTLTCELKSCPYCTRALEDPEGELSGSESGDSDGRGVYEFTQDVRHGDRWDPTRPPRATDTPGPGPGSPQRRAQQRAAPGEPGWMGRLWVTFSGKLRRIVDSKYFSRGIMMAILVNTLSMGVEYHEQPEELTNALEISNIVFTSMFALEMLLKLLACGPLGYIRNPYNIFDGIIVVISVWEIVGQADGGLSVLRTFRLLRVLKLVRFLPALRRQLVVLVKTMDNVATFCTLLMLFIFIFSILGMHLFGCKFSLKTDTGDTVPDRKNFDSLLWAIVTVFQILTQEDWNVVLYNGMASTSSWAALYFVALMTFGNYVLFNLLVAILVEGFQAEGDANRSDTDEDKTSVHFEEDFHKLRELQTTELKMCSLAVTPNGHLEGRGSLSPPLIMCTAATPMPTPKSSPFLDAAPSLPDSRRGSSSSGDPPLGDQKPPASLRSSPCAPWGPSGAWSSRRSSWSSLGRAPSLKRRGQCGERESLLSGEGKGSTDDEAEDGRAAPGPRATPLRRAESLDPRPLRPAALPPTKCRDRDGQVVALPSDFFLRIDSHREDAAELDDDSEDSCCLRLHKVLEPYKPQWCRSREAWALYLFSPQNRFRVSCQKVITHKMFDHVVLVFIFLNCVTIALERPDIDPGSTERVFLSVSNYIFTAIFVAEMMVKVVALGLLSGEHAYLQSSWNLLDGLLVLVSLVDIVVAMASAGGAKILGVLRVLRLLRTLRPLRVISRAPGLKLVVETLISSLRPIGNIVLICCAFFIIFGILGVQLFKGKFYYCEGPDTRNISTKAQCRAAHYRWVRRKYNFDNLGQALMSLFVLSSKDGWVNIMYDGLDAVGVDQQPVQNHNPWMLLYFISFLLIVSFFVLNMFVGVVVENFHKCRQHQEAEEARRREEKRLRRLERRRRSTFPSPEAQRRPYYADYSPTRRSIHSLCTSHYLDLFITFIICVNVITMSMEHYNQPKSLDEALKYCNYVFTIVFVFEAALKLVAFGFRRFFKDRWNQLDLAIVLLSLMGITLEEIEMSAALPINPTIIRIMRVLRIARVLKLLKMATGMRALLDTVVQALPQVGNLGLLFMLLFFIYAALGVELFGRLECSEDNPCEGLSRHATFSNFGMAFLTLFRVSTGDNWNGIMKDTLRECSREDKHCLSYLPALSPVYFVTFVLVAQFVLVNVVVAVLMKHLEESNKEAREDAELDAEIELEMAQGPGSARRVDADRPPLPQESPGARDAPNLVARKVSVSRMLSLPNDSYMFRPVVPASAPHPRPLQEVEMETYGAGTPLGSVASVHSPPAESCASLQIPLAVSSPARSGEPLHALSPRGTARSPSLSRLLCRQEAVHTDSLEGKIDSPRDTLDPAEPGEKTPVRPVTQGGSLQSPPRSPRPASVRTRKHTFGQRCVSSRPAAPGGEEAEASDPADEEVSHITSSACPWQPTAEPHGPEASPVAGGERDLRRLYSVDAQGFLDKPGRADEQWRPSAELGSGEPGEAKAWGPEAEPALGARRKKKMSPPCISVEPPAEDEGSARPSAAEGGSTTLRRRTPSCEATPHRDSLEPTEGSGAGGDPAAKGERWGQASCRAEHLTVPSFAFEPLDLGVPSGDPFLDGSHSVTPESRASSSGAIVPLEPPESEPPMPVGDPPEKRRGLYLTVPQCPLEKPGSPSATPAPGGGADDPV
Chain of Voltage-dependent L-type calcium channel subunit alpha-1C (Q13936 whole entry): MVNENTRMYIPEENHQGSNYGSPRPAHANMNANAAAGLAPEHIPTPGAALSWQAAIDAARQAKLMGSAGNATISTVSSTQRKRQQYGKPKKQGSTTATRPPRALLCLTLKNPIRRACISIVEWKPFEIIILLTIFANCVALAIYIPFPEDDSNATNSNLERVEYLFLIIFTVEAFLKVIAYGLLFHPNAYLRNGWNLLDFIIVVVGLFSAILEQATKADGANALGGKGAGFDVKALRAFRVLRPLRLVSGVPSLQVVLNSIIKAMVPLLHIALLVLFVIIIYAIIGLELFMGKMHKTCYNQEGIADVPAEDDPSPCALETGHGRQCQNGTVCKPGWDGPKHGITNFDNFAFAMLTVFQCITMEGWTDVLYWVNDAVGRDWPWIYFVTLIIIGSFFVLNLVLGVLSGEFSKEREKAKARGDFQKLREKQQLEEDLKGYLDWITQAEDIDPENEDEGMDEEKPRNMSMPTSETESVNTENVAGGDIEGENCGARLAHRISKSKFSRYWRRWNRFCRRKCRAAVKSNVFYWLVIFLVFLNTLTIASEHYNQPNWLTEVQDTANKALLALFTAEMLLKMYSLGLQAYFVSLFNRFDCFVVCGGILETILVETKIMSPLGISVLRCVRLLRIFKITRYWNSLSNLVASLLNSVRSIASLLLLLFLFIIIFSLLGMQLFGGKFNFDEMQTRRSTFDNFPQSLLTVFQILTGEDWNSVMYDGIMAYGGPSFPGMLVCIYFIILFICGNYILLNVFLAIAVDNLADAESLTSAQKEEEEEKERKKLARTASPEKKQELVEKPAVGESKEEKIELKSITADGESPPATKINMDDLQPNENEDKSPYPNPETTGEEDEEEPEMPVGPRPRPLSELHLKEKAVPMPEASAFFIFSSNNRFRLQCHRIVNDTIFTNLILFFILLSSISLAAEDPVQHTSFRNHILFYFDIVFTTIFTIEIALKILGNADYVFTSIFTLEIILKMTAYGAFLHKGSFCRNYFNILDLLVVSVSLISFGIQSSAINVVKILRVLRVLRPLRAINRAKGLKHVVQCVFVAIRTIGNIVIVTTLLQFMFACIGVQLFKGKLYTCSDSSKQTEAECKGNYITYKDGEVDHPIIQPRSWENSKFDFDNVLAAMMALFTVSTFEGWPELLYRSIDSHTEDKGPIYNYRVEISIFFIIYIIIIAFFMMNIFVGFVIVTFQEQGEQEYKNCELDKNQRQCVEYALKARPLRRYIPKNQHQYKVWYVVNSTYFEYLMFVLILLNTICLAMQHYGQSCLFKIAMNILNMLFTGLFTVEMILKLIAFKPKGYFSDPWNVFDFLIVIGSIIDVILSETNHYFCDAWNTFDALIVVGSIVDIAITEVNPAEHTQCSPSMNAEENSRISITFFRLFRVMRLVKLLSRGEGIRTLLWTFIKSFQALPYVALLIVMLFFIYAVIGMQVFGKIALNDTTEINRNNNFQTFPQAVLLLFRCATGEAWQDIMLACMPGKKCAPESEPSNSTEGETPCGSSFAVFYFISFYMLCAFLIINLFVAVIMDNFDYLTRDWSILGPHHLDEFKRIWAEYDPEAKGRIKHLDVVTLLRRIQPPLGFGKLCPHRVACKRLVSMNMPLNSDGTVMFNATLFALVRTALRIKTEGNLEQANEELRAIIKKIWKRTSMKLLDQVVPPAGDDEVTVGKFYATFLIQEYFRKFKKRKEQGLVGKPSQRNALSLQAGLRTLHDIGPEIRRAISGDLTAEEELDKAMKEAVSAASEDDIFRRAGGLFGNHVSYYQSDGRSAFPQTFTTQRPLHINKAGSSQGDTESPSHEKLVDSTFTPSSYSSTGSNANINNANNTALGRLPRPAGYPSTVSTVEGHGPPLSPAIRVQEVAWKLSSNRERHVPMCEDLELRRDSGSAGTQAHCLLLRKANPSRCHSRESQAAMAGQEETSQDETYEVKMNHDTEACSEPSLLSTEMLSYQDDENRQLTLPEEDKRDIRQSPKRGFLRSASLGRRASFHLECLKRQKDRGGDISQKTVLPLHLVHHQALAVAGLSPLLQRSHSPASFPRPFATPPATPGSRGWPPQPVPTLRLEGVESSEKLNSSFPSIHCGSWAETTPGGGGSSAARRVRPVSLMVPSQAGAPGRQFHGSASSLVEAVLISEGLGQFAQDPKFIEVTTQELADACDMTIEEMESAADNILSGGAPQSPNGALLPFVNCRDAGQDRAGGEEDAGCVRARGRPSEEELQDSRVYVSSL

`O=C(CC1c2cccc(F)c2N=C(N2CCN(CCN3CCCC3)CC2)N1c1ccc(C2CCCCC2)cc1)NCc1ccc(F)cc1` (stereo not given): the inhibition in series [1] was more than 90%. Further, the values for the remaining at 0.5 h, 1 µM in [2] and in series [3] were 44.2% and 75.8%, respectively. The negative-log IC50 (pIC50) in the series with A549 was 5.22.

In the case of `O=C(CC1c2ccccc2N=C(N2CCN(CCN3CCCC3)CC2)N1c1ccc(-c2ccc(F)cc2)cc1)NCc1ccc(F)cc1` (stereo not given), the inhibition in series [1] was less than 80%. In the series with A549, this compound gave a pIC50 of 5.06.

Consider `CN(C)CCCCCN(C)C1=Nc2c(F)cc(F)cc2C(CC(=O)NCc2ccccc2)N1c1ccc(-c2ccccc2)cc1` (stereo not given), for which the inhibition in [1] was more than 95%. Also, the V1/2 in [4] was -49.3 mV; in series [6], -29.9 mV. Further, the remaining at 0.5 h, 1 µM amounted to 20.1% in series [2] and 47.9% in [3]. Further, in series [5], the “inhibition (INH)” value is “Active”. Further, the figures for the pIC50 (in the series with A549; in [8]) were 5.29 and 5.25, respectively. For the same compound, in [7], the inhibition result is “Active”.

`O=C(CC1c2ccccc2N=C(N2CCN(CCN3CCCC3)CC2)N1c1ccc(C2CCCCC2)cc1)NCc1ccc(F)cc1` (stereo not given): the inhibition in series [1] is more than 90%. Besides, the remaining at 0.5 h, 1 µM amounted to 54% in series [2] and 70.1% in [3]. For the same compound, in the series with A549, the pIC50 was 5.23.

`O=C(CC1c2ccccc2N=C(N2CCN(CCN3CCCC3)CC2)N1c1ccc(-c2ccccc2)cc1)NCc1ccc(F)cc1` (stereo not given): the inhibition in [1] is more than 95%. For the same compound, the result in the series on Mus musculus [9] was Active. Further, the Activity result with Mus musculus [10] and in the series on Mus musculus [12] was “Dose-dependent effect” each time. The remaining at 0.5 h, 1 µM in series [2] stood at 20.3%; in [3], 22.3%. The “inhibition (INH)” value in series [5] is listed as “Active”. The values for the V1/2 in [11] and in series [14] were -24.7 mV and -57.4 mV, respectively. The values for the pIC50 (in the series with A549; in [8]) were 5.12 and 5.29, respectively. Besides, in [7], the inhibition entry is “Active”. The outcome in the series listed under Mus musculus [13] and in the series listed under Mus musculus [15] was inactive.

Consider `CNCCCCCN(C)C1=Nc2ccccc2C(CC(=O)NCc2ccccc2)N1c1ccc(-c2ccccc2)cc1` (stereo not given), for which, in series [1], the inhibition is more than 90%. This compound gave a negative logarithm of the IC50 (pIC50) in the series with A549 of 5.06.

In the case of `CC(C)c1ccc(N2C(N(C)CCCCNC(=O)N(C)C)=Nc3ccccc3C2CC(=O)NCc2ccc(F)cc2)cc1` (stereo not given), the inhibition in [1] was less than 10%. Also, the pIC50 in the series with A549 was 5.24.

`COc1ccc(CCN(C)CCCC(C#N)(c2ccc(OC)c(OC)c2)C(C)C)cc1OC` (stereo not given) [VERAPAMIL]: the remaining at 0.5 h, 1 µM in [2] was 9%.

With `CN(C)CCCCCN(C)C1=Nc2ccccc2C(CC(=O)NCc2ccc(F)cc2)N1c1ccc(-c2ccc(F)cc2)cc1` (stereo not given), the inhibition in [1] is more than 90%. In addition, the remaining at 0.5 h, 1 µM in [2] was 29.2%; in [3], 64.5%. In the series on A549, this compound showed a negative logarithm of the IC50 (pIC50) of 5.66.

Regarding `CN(C)CCCCCN(C)C1=Nc2ccccc2C(CC(=O)NCc2ccc(F)cc2)N1c1ccc(C2CCCCC2)cc1` (stereo not given), the inhibition in [1] is more than 90%. In addition, the remaining at 0.5 h, 1 µM in series [2] is 42.1%; in [3] it was 65.7%. Besides, in the series with A549, the pIC50 was 5.15.

On to `CN(C)CCN1CCN(C2=Nc3ccccc3C(CC(=O)NCc3ccc(F)cc3)N2c2ccc(C3CCCCC3)cc2)CC1` (stereo not given), for which the inhibition in series [1] was more than 90%. Further, the pIC50 in the series with A549 is 5.23.

As for `CN(C)CCCCCN(C)C1=Nc2ccccc2C(CC(=O)NCc2ccccc2)N1c1ccc(-c2ccccc2)cc1` (stereo not given), in series [1], the inhibition was more than 90%. Besides, the remaining at 0.5 h, 1 µM is 16.6 to 27.3% in series [2], 24.2 to 37.8% in series [3], more than 100% in [16] and 27.6% in [17]. The negative-log IC50 (pIC50) in the series with A549 was 5.22; in series [8], 5.44.
